Source: ChEMBL document CHEMBL1132153, “Antitumor agents. 196. Substituted 2-thienyl-1,8-naphthyridin-4-ones: their synthesis, cytotoxicity, and inhibition of tubulin polymerization” (J Med Chem, 1999)

Key:
Tubulin (Bos taurus) [1] = biological target: T1, Tubulin (Bos taurus) (UniProt Q6B856+Q862L2+Q862F3); assay: Concentration inhibiting [3H]-colchicine binding to tubulin; type: protein assay; settings: concentration not given here
In short: (§1)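 Inhibition of [³H]colchicine binding to electrophoretically homogeneous bovine brain tubulin (1 µM). [³H]colchicine and inhibitor each at 5 µM. Result given as % inhibition.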

CAKI-1 = assay: In vitro cytotoxicity against CAKI-1 human renal cancer cells; type: functional; settings: read-out: ED50 (the source's name)
In short: (§2)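 Panel of human tumor lines: KB nasopharyngeal epidermoid, A-549 lung, HCT-8 ileocecal, CAKI-1 renal, MCF-7 breast, SKMEL-2 melanoma. Growth measured by SRB assay and compared with untreated cells.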

MCF7 = assay: In vitro cytotoxicity against MCF-7 human breast cancer cells; type: functional; settings: read-out: ED50 (the source's name); in short: as §2
A549 = assay: In vitro cytotoxicity against A-549 human lung cancer cells; type: functional; settings: read-out: ED50 (the source's name); in short: as §2
KB [2] = assay: In vitro cytotoxicity against KB human epidermoid carcinoma of the nasopharynx; type: functional; settings: read-out: ED50 (the source's name); in short: as §2
Tubulin [3] = biological target: T2, Tubulin (Bos taurus, UniProt Q6B856+Q862L2+Q862F3); assay: Concentration inhibiting tubulin polymerization (ITP); type: functional
RXF 393 = assay: In vitro growth inhibition of RXF-393 renal cancer cell line.; type: functional; settings: Homo sapiens
MDA-MB-435 = assay: In vitro growth inhibition of MDA-MB-435 breast cancer cell line.; type: functional; settings: Homo sapiens
MDA-N = assay: In vitro growth inhibition of MDA-N breast cancer cell line.; type: functional; settings: Homo sapiens
PC-3 = assay: In vitro growth inhibition of PC-3 prostate cancer cell line.; type: functional; settings: Homo sapiens
U-251 = assay: In vitro growth inhibition of U251 CNS cancer cell line.; type: functional; settings: Homo sapiens
SK-MEL-5 = assay: In vitro growth inhibition of SK-MEL-5 melanoma cell line.; type: functional; settings: Homo sapiens
NCI-H23 = assay: In vitro growth inhibition of NCI-H23 non small cell lung cancer cell line.; type: functional; settings: Homo sapiens
Tubulin [4] = biological target: T2, Tubulin; assay: Inhibition of tubulin polymerization (ITP); type: functional
In short: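 Polymerization of electrophoretically homogeneous bovine brain tubulin at 12 µM, run with a range of inhibitor concentrations. IC50 is the concentration inhibiting polymerization by 50%, reported ± SD.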

OVCAR-3 = assay: In vitro growth inhibition of OVCAR-3 ovarian cancer cell line.; type: functional; settings: Homo sapiens
HL-60 [5] = assay: In vitro growth inhibition of HL-60 (TB) leukemia cell line.; type: functional; settings: Homo sapiens
In short: (§3)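 Human leukemia HL-60(TB) cells exposed to compound in vitro. The read-out is log GI50 in molar units, defined as the log concentration that reduced cell growth to 50% of the level in untreated controls.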

SK-MEL-2 [6] = assay: In vitro cytotoxicity against SKMEL-2 human melanoma cancer; type: functional; settings: read-out: ED50 (the source's name); in short: as §2
HCT-8 = assay: In vitro cytotoxicity against HCT-8 human ileocecal cancer cells; type: functional; settings: read-out: ED50 (the source's name); in short: as §2
KB [7] = assay: In vitro cytotoxicity against KB-Vin cancer cell line; type: functional; settings: Homo sapiens, read-out: ED50 (the source's name)
SW-620 = assay: In vitro growth inhibition of SW-620 colon cancer cell line.; type: functional; settings: Homo sapiens
Tubulin (Bos taurus) [8] = biological target: T1, Tubulin (Bos taurus); assay: Concentration inhibiting [3H]colchicine binding to tubulin, at a concentration of 5 uM; type: protein assay; in short: as §1
SK-MEL-2 [9] = assay: In vitro cytotoxicity against SKMEL-2 human melanoma cancer cells; type: functional; settings: read-out: ED50 (the source's name); in short: as §2
HL-60 [10] = assay: In vitro growth inhibition of HL-60 (TB) leukemia cell line; type: functional; settings: Homo sapiens; in short: as §3
KB [11] = assay: In vitro cytotoxicity against KB-Vin cancer cell line.; type: functional; settings: Homo sapiens, read-out: ED50 (the source's name)

Cc1cc(C)c2c(O)cc(-c3csc4ccccc34)nc2n1
inhibition (Tubulin (Bos taurus) [1]): 26%
EC50 (CAKI-1): > 0.5 µM
EC50 (MCF7): 0.5 µM
EC50 (A549): 0.3 µM
EC50 (KB [2]): 0.12 µM
IC50 (Tubulin [3]): 0.78 µM

Cc1ccc2c(O)cc(-c3ccc(Cl)s3)nc2n1
GI50 (RXF 393): 2.04 µM
GI50 (MDA-MB-435): 0.38 µM
GI50 (MDA-N): 0.186 µM
GI50 (PC-3): 1.58 µM
GI50 (U-251): 1.2 µM
GI50 (SK-MEL-5): 0.38 µM
GI50 (NCI-H23): 1 µM
IC50 (Tubulin [4]): 1.7 µM
GI50 (OVCAR-3): 2.04 µM
GI50 (HL-60 [5]): 0.204 µM

Cc1ccc2c(O)cc(-c3cccnc3)nc2n1
EC50 (SK-MEL-2 [6]): > 10 µM
EC50 (CAKI-1): 5 µM
EC50 (MCF7): 1.2 µM
EC50 (HCT-8): 2.1 µM
IC50 (Tubulin [4]): 7.7 µM
EC50 (A549): 4.6 µM
EC50 (KB [2]): 3 µM
EC50 (KB [7]): 2.5 µM

Cc1ccc2c(O)cc(-c3sc(-c4ccccc4)cc3C)nc2n1
GI50 (SW-620): 10 µM
GI50 (RXF 393): 36.3 µM
GI50 (MDA-MB-435): 3.55 µM
GI50 (MDA-N): 3.89 µM
GI50 (SK-MEL-5): 3.39 µM
GI50 (NCI-H23): 6.03 µM
IC50 (Tubulin [4]): 14 µM
GI50 (OVCAR-3): 21.4 µM
GI50 (HL-60 [5]): 5.5 µM

Cc1ccc2c(O)cc(-c3cccs3)nc2n1
GI50 (SW-620): 2.95 µM
GI50 (RXF 393): 11.2 µM
GI50 (MDA-MB-435): 2 µM
GI50 (MDA-N): 1.86 µM
GI50 (PC-3): 9.33 µM
EC50 (MCF7): > 1.6 µM
GI50 (U-251): 17 µM
GI50 (SK-MEL-5): 6.03 µM
GI50 (NCI-H23): 4.37 µM
IC50 (Tubulin [4]): 6 µM
EC50 (A549): > 6.3 µM
EC50 (KB [2]): 6.3 µM
GI50 (OVCAR-3): 30.9 µM
EC50 (KB [7]): 9.5 µM
GI50 (HL-60 [5]): 2.69 µM

Cc1ccc2c(O)cc(-c3csc4ccccc34)nc2n1
GI50 (SW-620): < 0.01 µM
GI50 (RXF 393): < 0.01 µM
GI50 (MDA-MB-435): < 0.01 µM
GI50 (MDA-N): < 0.01 µM
GI50 (SK-MEL-5): < 0.01 µM
GI50 (NCI-H23): 0.0219 µM
IC50 (Tubulin [3]): 0.37 µM
GI50 (OVCAR-3): < 0.01 µM
GI50 (HL-60 [5]): < 0.01 µM
inhibition (Tubulin (Bos taurus) [8]): 65%

Cc1ccc2c(O)cc(-c3ccco3)nc2n1
EC50 (CAKI-1): > 10 µM
EC50 (MCF7): > 20 µM
EC50 (HCT-8): > 10 µM
IC50 (Tubulin [4]): 14 µM
EC50 (SK-MEL-2 [9]): > 10 µM
EC50 (A549): > 10 µM
EC50 (KB [2]): > 10 µM

Cc1ccc2c(O)cc(-c3sccc3C)nc2n1
GI50 (SW-620): 0.145 µM
GI50 (RXF 393): 0.631 µM
GI50 (MDA-MB-435): 0.107 µM
GI50 (MDA-N): 0.0776 µM
GI50 (PC-3): 0.245 µM
GI50 (U-251): 0.468 µM
GI50 (SK-MEL-5): 0.178 µM
GI50 (NCI-H23): 0.145 µM
IC50 (Tubulin [4]): 2.8 µM
GI50 (OVCAR-3): 0.661 µM
GI50 (HL-60 [5]): 0.174 µM

Cc1ccc2c(O)cc(-c3ccsc3)nc2n1
GI50 (SW-620): 1 µM
GI50 (RXF 393): 3.24 µM
GI50 (MDA-MB-435): 0.49 µM
GI50 (MDA-N): 0.363 µM
GI50 (PC-3): 3.09 µM
EC50 (MCF7): > 3.1 µM
EC50 (HCT-8): > 3.1 µM
GI50 (U-251): 3.89 µM
GI50 (SK-MEL-5): 2.57 µM
GI50 (NCI-H23): 1.86 µM
GI50 (HL-60 [10]): 2.19 µM
IC50 (Tubulin [4]): 7 µM
EC50 (A549): > 6.3 µM
EC50 (KB [2]): 6.3 µM
GI50 (OVCAR-3): 5.13 µM

Cc1ccc2c(O)cc(-c3ccc(C)s3)nc2n1
GI50 (SW-620): 0.0479 µM
GI50 (RXF 393): 0.195 µM
GI50 (MDA-MB-435): 0.0234 µM
GI50 (MDA-N): 0.0229 µM
GI50 (PC-3): 0.204 µM
GI50 (U-251): 0.324 µM
GI50 (SK-MEL-5): 0.204 µM
GI50 (NCI-H23): 0.138 µM
IC50 (Tubulin [4]): 1.7 µM
GI50 (OVCAR-3): 0.257 µM
GI50 (HL-60 [5]): 0.0776 µM

Cc1cnc2nc(-c3sccc3C)cc(O)c2c1
GI50 (SW-620): 4.17 µM
GI50 (RXF 393): 4.47 µM
GI50 (MDA-MB-435): 0.324 µM
EC50 (CAKI-1): > 5 µM
GI50 (MDA-N): 0.676 µM
GI50 (PC-3): 5.37 µM
EC50 (MCF7): 1.1 µM
EC50 (HCT-8): 1 µM
EC50 (KB [11]): 1.9 µM
GI50 (U-251): 9.12 µM
GI50 (SK-MEL-5): 2.04 µM
IC50 (Tubulin [4]): 3.8 µM
EC50 (A549): 2.5 µM
EC50 (KB [2]): 1.3 µM
GI50 (OVCAR-3): 3.8 µM

Cc1ccc2c(O)cc(-c3cc(C)sc3C)nc2n1
GI50 (SW-620): 1.41 µM
GI50 (RXF 393): 1.91 µM
GI50 (MDA-MB-435): 0.372 µM
GI50 (MDA-N): 0.631 µM
GI50 (PC-3): 2.24 µM
GI50 (U-251): 3.47 µM
GI50 (SK-MEL-5): 0.661 µM
GI50 (NCI-H23): 1.23 µM
IC50 (Tubulin [4]): 4.8 µM
GI50 (OVCAR-3): 2.82 µM
GI50 (HL-60 [5]): 1.55 µM

Cc1ccc2c(O)cc(-c3ccc(Br)s3)nc2n1
EC50 (MCF7): > 0.8 µM
EC50 (HCT-8): > 0.8 µM
EC50 (KB [11]): 0.5 µM
EC50 (SK-MEL-2 [9]): > 10 µM
EC50 (A549): > 3.1 µM
EC50 (KB [2]): 0.8 µM
IC50 (Tubulin [3]): 1.5 µM
inhibition (Tubulin (Bos taurus) [8]): 19%

Cc1ccc2c(O)cc(-c3sc4ccccc4c3C)nc2n1
GI50 (SW-620): 20 µM
GI50 (RXF 393): 17 µM
GI50 (MDA-MB-435): 4.79 µM
GI50 (MDA-N): 17 µM
GI50 (PC-3): 33.1 µM
GI50 (U-251): 38.9 µM
GI50 (SK-MEL-5): 14.8 µM
GI50 (NCI-H23): 19.5 µM
IC50 (Tubulin [4]): 13 µM
GI50 (OVCAR-3): 19.5 µM
GI50 (HL-60 [5]): 18.6 µM

Cc1cnc2nc(-c3ccc(C)s3)cc(O)c2c1
EC50 (SK-MEL-2 [6]): > 2.5 µM
EC50 (CAKI-1): 1.25 µM
EC50 (MCF7): 1.1 µM
EC50 (HCT-8): 0.9 µM
EC50 (KB [11]): 1.1 µM
IC50 (Tubulin [4]): 2.7 µM
EC50 (A549): 1.3 µM
EC50 (KB [2]): 1.1 µM

Cc1cnc2nc(-c3csc4ccccc34)cc(O)c2c1
inhibition (Tubulin (Bos taurus) [1]): 26%
EC50 (CAKI-1): 0.134 µM
EC50 (MCF7): 0.125 µM
EC50 (HCT-8): 0.057 µM
EC50 (SK-MEL-2 [9]): 0.135 µM
EC50 (A549): 0.056 µM
EC50 (KB [2]): 0.027 µM
IC50 (Tubulin [3]): 0.91 µM

Cc1ccc2c(O)cc(-c3cc4ccccc4s3)nc2n1
GI50 (SW-620): > 100 µM
GI50 (RXF 393): 51.3 µM
GI50 (MDA-MB-435): > 100 µM
GI50 (MDA-N): > 100 µM
GI50 (PC-3): > 100 µM
GI50 (U-251): > 100 µM
GI50 (SK-MEL-5): > 100 µM
GI50 (NCI-H23): > 100 µM
IC50 (Tubulin [4]): > 40 µM
GI50 (OVCAR-3): > 100 µM
GI50 (HL-60 [5]): > 100 µM

Cc1ccnc2nc(-c3csc4ccccc34)cc(O)c12
inhibition (Tubulin (Bos taurus) [1]): 22%
EC50 (CAKI-1): > 0.25 µM
EC50 (MCF7): 0.25 µM
EC50 (A549): 0.2 µM
EC50 (KB [2]): 0.04 µM
IC50 (Tubulin [3]): 1.2 µM
